Where “and” joins values, the source holds several entries; their conditions need not be identical. Identical values can stand only once. Entries after “also recorded” stand apart in the source; their conditions may differ.
Experiments:
Assay type in all cases: in vivo, human
PDD or DLB participants [1] = assay: Mini Mental State Examination; settings: for MMSE score: individual participants; for MMSE score, AVG: group AVG (Screening AVG 15.4); for Average increase in MMSE: six months (24-week) compared to baseline
PDD or DLB participants [2] = assay: Scales for Outcomes in Parkinson's disease-Cognition; settings: for SCOPA-Cog (**/43) score: individual participants; for Average increase in SCOPA-Cog: six months compared to baseline
PDD or DLB participants [3] = assay: Safety and tolerability, adverse events
PDD or DLB participants [4] = assay: QTc interval by EKG; settings: returned to normal range in subsequent visits
PDD or DLB participants [5] = assay: Laboratory blood chemistry; settings: 150 mg group
Method in brief: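 PDD or DLB participants (n = 5 at 150 mg, n = 7 at 300 mg) took oral doses daily for 24 weeks. Blood chemistry (lipids, phosphate, bilirubin, electrolytes, lipase, α-amylase, ALT, AST) plus CBC with differential were drawn every two weeks for the first two months, then monthly. EKGs and physical/neurological exams were done at the same visits.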

homovanillic acid (HVA) = assay: HVA measurement by ELISA
α-synuclein = α-synuclein sandwich ELISA in CSF and plasma; settings: for Plasma α-synuclein vs baseline: 2 months
DJ-1 = assay: Neurodegenerative disease magnetic bead panel, DJ-1
S100B = assay: Neurodegenerative disease magnetic bead panel, S100B
[6] = test system: Neuron Specific Enolase (NSE); assay: Neurodegenerative disease magnetic bead panel, NSE; settings: 6 months
total tau = assay: Neurodegenerative disease magnetic bead panel, total tau and p-tau181
Aβ40 = assay: Neurodegenerative disease magnetic bead panel, Aβ40
Aβ42 = assay: Neurodegenerative disease magnetic bead panel, Aβ42; settings: 150 mg group

Cc1cn(-c2cc(NC(=O)c3ccc(C)c(Nc4nccc(-c5cccnc5)n4)c3)cc(C(F)(F)F)c2)cn1 [Nilotinib]
MMSE score (PDD or DLB participants [1]; 300 ng (sub-heading as printed) oral daily, Week-12): 29 and 26 and 25 and 28 and 1 and 6
MMSE score (PDD or DLB participants [1]; 300 ng (sub-heading as printed) oral daily, Week-16): 27 and 29 and 25 and 14 and 6 and 12
MMSE score (PDD or DLB participants [1]; 300 ng (sub-heading as printed) oral daily, Week-20): 26 and 30 and 25 and 24 and 2 and 6
MMSE score (PDD or DLB participants [1]; 300 ng (sub-heading as printed) oral daily, Week-24): 28 and 30 and 25 and 26 and 5 and 9
MMSE score, AVG (PDD or DLB participants [1]; 150 mg oral daily, Week-4): 17.4
MMSE score (PDD or DLB participants [1]; 150 mg oral daily, Week-4): 20 and 0 and 11 and 28
MMSE score, AVG (PDD or DLB participants [1]; 150 mg oral daily, Week-8): 18
MMSE score (PDD or DLB participants [1]; 150 mg oral daily, Week-8): 22 and 1 and 11 and 29 and 27
MMSE score, AVG (PDD or DLB participants [1]; 150 mg oral daily, Week-12): 18
MMSE score (PDD or DLB participants [1]; 150 mg oral daily, Week-12): 21 and 1 and 11 and 29 and 28
MMSE score, AVG (PDD or DLB participants [1]; 150 mg oral daily, Week-16): 18.6
MMSE score (PDD or DLB participants [1]; 150 mg oral daily, Week-16): 26 and 1 and 8 and 30 and 28
MMSE score, AVG (PDD or DLB participants [1]; 150 mg oral daily, Week-20): 18.4
MMSE score (PDD or DLB participants [1]; 150 mg oral daily, Week-20): 26 and 1 and 10 and 30 and 25
MMSE score, AVG (PDD or DLB participants [1]; 150 mg oral daily, Week-24): 19.25
MMSE score (PDD or DLB participants [1]; 150 mg oral daily, Week-24): 23 and 2 and 29
Average increase in MMSE (PDD or DLB participants [1]; 150 mg oral daily): 3.85 points
Average increase in MMSE (PDD or DLB participants [1]; 300 mg oral daily): 3.5 points
SCOPA-Cog (**/43) score, AVG (PDD or DLB participants [2]; 150 mg oral daily, Week-8, group AVG (Screening AVG 9.4)): 10
SCOPA-Cog (**/43) score (PDD or DLB participants [2]; 150 mg oral daily, Week-8): 5 and 0 and 4 and 23 and 18
SCOPA-Cog (**/43) score, AVG (PDD or DLB participants [2]; 150 mg oral daily, Week-20, group AVG (Screening AVG 9.4)): 9.6
SCOPA-Cog (**/43) score (PDD or DLB participants [2]; 150 mg oral daily, Week-20): 3 and 1 and 0 and 26 and 18
SCOPA-Cog (**/43) score, AVG (PDD or DLB participants [2]; 150 mg oral daily, Week-24, group AVG (Screening AVG 9.4)): 11.25
SCOPA-Cog (**/43) score (PDD or DLB participants [2]; 150 mg oral daily, Week-24): 4 and 0 and 23 and 18
Average increase in SCOPA-Cog (PDD or DLB participants [2]; 150 mg oral daily): 1.85 points
SCOPA-Cog (**/43) score, AVG (PDD or DLB participants [2]; 300 mg oral daily, Week-8, group AVG (Screening AVG 10.33)): 12.17
SCOPA-Cog (**/43) score (PDD or DLB participants [2]; 300 mg oral daily, Week-8): 22 and 30 and 11 and 9 and 0 and 1
SCOPA-Cog (**/43) score, AVG (PDD or DLB participants [2]; 300 mg oral daily, Week-20, group AVG (Screening AVG 10.33)): 13.3
SCOPA-Cog (**/43) score (PDD or DLB participants [2]; 300 mg oral daily, Week-20): 21 and 30 and 19 and 10 and 0
SCOPA-Cog (**/43) score, AVG (PDD or DLB participants [2]; 300 mg oral daily, Week-24, group AVG (Screening AVG 10.33)): 12.33
SCOPA-Cog (**/43) score (PDD or DLB participants [2]; 300 mg oral daily, Week-24): 22 and 31 and 10 and 0 and 1
Average increase in SCOPA-Cog (PDD or DLB participants [2]; 300 mg oral daily): 2 points
Serious adverse events (one participant each) (PDD or DLB participants [3]; 150 mg group, n = 5): hospitalized with pneumonia and UTI
Serious adverse events (one participant each) (PDD or DLB participants [3]; 300 mg group, n = 7): withdrawn at week 4 and diagnosed with myocardial infarct and left bundle block; also recorded: hospitalized with urinary tract infection (UTI)
Safety and tolerability (PDD or DLB participants [3]; once daily oral 150 mg or 300 mg, subjects with PDD or DLB): may be safe and tolerated
QTc finding in participant NIL 8 (PDD or DLB participants [4]; 150 mg group): slight QTc prolongation >450 ms at week 8
QTc finding in participant NIL 15 (PDD or DLB participants [4]; 300 mg group): two episodes of QTc prolongation >450 ms at week 2 and week 8
AEs below normal range of alanine aminotransferase (ALT) level (<100%) (PDD or DLB participants [5]): three
CSF homovanillic acid (HVA) vs baseline (homovanillic acid (HVA); 150 mg group, 2 months, t-test): significantly increased
CSF homovanillic acid (HVA) vs baseline (homovanillic acid (HVA); 150 mg group, 6 months): remained elevated (non-significant)
CSF homovanillic acid (HVA) vs baseline (homovanillic acid (HVA); 300 mg group, 6 months): significantly increased
Plasma α-synuclein at 6 months compared to 2 months (α-synuclein; 150 mg group): significantly higher
CSF α-synuclein vs baseline (α-synuclein; 150 mg group, 2 and 6 months): slightly reduced
Plasma α-synuclein vs baseline (α-synuclein; 150 mg group): slightly reduced
CSF α-synuclein at 2 months compared to 6 months (α-synuclein; 150 mg group, t-test): significantly (t-test) lower
Plasma α-synuclein vs baseline (α-synuclein; 300 mg group): significantly reduced
Plasma α-synuclein (α-synuclein; 300 mg group, 6 months): returned to baseline
CSF α-synuclein (α-synuclein; 300 mg group, between baseline, 2 and 6 months): unaltered
CSF DJ-1 (DJ-1; 150 mg group): trended towards a decrease
CSF DJ-1 vs baseline (DJ-1; 300 mg group, six months): significantly reduced
CSF S100B level (S100B; 150 mg group): gradually reduced
CSF S100B level (S100B; 300 mg group): gradually reduced
CSF NSE level vs baseline ([6]; 150 mg group): significantly reduced
CSF NSE level vs baseline ([6]; 300 mg group): significantly reduced
CSF total tau vs baseline (total tau; 150 mg group, 2 months): significantly reduced
CSF total tau vs baseline (total tau; 300 mg group, 6 months): significantly reduced
CSF Aβ40 (Aβ40; 150 mg group): No changes
CSF Aβ40 vs baseline (Aβ40; 300 mg group, 6 months): significantly reduced
CSF Aβ42 (Aβ42): No changes

From PMC5008228 (Journal of Parkinson's Disease, 2016)
